Reference: ChEMBL document CHEMBL3804788, “The design of 8-hydroxyquinoline tetracyclic lactams as HIV-1 integrase strand transfer inhibitors” (Eur J Med Chem, 2016)
Values after ≈ are worked out from the molar mass of the structure shown.

What was measured:
[1] = system: Human immunodeficiency virus type 1 integrase (Human immunodeficiency virus 1), Q7ZJM1 [Q148K]; test: (§1) Inhibition of pseudotype HIV1 integrase Q148K mutant strand transfer activity in HIV1 infected human CIP4 cells assessed as ratio of IC50 for pseudotype HIV1 integrase Q148K mutant strand transfer activity to IC50 for pseudotype HIV1 integrase strand transfer activity after 2 days by luciferase reporter gene assay; type: cell-based
[2] = system: Human immunodeficiency virus type 1 integrase (Human immunodeficiency virus 1), Q7ZJM1 [G140S,Q148H]; test: as §1, with “G140S/Q148H double” for “Q148K”; type: cell-based
[3] = Cytotoxicity against human CIP4 cells; type: cell-based
[4] = Total clearance in iv or po dosed beagle dog after 24 hrs by LC-MS/MS analysis; type: ADME, organism-based, Canis lupus familiaris; conditions: in vivo
[5] = Oral bioavailability in Sprague-Dawley rat at 5 mg/kg after 24 hrs by LC-MS/MS analysis; type: ADME, organism-based; conditions: in vivo
[6] = Oral bioavailability in beagle dog after 24 hrs by LC-MS/MS analysis; type: ADME, organism-based, Canis lupus familiaris; conditions: in vivo
[7] = Half life in Sprague-Dawley rat at 1 mg/kg, iv or 5 mg/kg, po by LC-MS/MS analysis; type: ADME, organism-based; conditions: in vivo
[8] = Half life in iv or po dosed beagle dog by LC-MS/MS analysis; type: ADME, organism-based, Canis lupus familiaris; conditions: in vivo
[9] = Apparent permeability of compound; type: physicochemical; conditions: not told
Rattus norvegicus = test: Total clearance in Sprague-Dawley rat at 1 mg/kg, iv or 5 mg/kg, po after 24 hrs by LC-MS/MS analysis relative to hepatic blood flow; type: ADME, organism-based, Liver; conditions: in vivo
[10] = Total clearance in Sprague-Dawley rat at 1 mg/kg, iv or 5 mg/kg, po after 24 hrs by LC-MS/MS analysis; type: ADME, organism-based; conditions: in vivo
[11] = Intrinsic aqueous solubility of compound by chemiluminescent nitrogen detection method; type: physicochemical; conditions: buffer
Canis familiaris = test: Total clearance in iv or po dosed beagle dog after 24 hrs by LC-MS/MS analysis relative to hepatic blood flow; type: ADME, organism-based, Canis lupus familiaris, Liver; conditions: in vivo
[12] = target: Human immunodeficiency virus type 1 integrase (Human immunodeficiency virus 1) (UniProt Q7ZJM1); test: Ratio of IC50 for pseudotype HIV1 integrase strand transfer activity in presence of 40% human serum albumin to IC50 for pseudotype HIV1 integrase strand transfer activity
Outline: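 Single-round assay with a self-inactivating pseudotyped HIV (PHIV) lentiviral luciferase vector. CIP4 cells (2 × 10^4/well) were infected with enough PHIV to give about 50,000 relative light units. Cells were incubated 2 days with compound at varying concentrations, with or without 40% human serum albumin. Infection was read as luciferase luminescence (Steady-Glo). Serum shift is the IC50 with albumin divided by the IC50 without.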

## N#Cc1c2c(c(O)c3ncc(Cc4cccc(Cl)c4F)cc13)C(=O)N1CCC[C@@H]1C2
[1]
  Ratio IC50: 0.8
[2]
  Ratio IC50: 1.5
[3]
  CC50: 12.8 µM

## N#Cc1c2c(c(O)c3ncc(Cc4cccc(Cl)c4F)cc13)C(=O)N1CCCC[C@H]21
[1]
  Ratio IC50: 8.8
[2]
  Ratio IC50: 17
[3]
  CC50: 7.05 µM

## NC(=O)c1c2c(c(O)c3ncc(Cc4cccc(Cl)c4F)cc13)C(=O)N1CCCC[C@H]21
[4]
  clearance: 2.8 mL/min/kg
[5]
  bioavailability: 2%
[6]
  bioavailability: 14%
[7]
  half-life: 7.2 h
[8]
  half-life: 11.8 h
[9]
  Papp: 6 ×10⁻⁶ cm/s
[1]
  Ratio IC50: 1.4
[2]
  Ratio IC50: 2.8
Rattus norvegicus
  CL: 2%
[10]
  clearance: 1.4 mL/min/kg
[3]
  CC50: 24.4 µM
[11]
  solubility: 25 µM (≈ 11 µg/mL)
Canis familiaris
  CL: 5%

## NC(=O)c1c2c(c(O)c3ncc(Cc4cccc(Cl)c4F)cc13)C(=O)N1CCC[C@H]1C2
[1]
  Ratio IC50: 0.6
[2]
  Ratio IC50: 2.6
[3]
  CC50: 36.8 µM

## Cn1c(=O)c(C(=O)NCCO)c(O)c2ncc(Cc3ccc(F)cc3)cc21
[1]
  Ratio IC50: 40

## NC(=O)c1c2c(c(O)c3ncc(Cc4cccc(Cl)c4F)cc13)C(=O)N1CCC[C@@H]1C2
[1]
  Ratio IC50: 0.6
[2]
  Ratio IC50: 0.4
[3]
  CC50: 21.1 µM

## N#Cc1c2c(c(O)c3ncc(Cc4cccc(Cl)c4F)cc13)C(=O)N1CCC[C@H]21
[1]
  Ratio IC50: 216
[2]
  Ratio IC50: 456
[3]
  CC50: 7.27 µM

## N#Cc1c2c(c(O)c3ncc(Cc4cccc(Cl)c4F)cc13)C(=O)N1CCC[C@H]1C2
[1]
  Ratio IC50: 1.4
[2]
  Ratio IC50: 2.8
[3]
  CC50: 50 µM

## O=C(NCc1ccc(F)cc1)c1cn2c(c(O)c1=O)C(=O)N1CCCO[C@H]1C2
[1]
  Ratio IC50: 2.4

## N#Cc1c2c(c(O)c3ncc(Cc4cccc(Cl)c4F)cc13)C(=O)N1CCCC[C@@H]21
[1]
  Ratio IC50: 17
[2]
  Ratio IC50: 93
[3]
  CC50: 3.36 µM

## O=C1c2c(cc3cc(Cc4cccc(Cl)c4F)cnc3c2O)CN2CCCN12
[12]
  Ratio IC50: 9
[1]
  Ratio IC50: 0.4
[2]
  Ratio IC50: 2.3

## NC(=O)c1c2c(c(O)c3ncc(Cc4cccc(Cl)c4F)cc13)C(=O)N1CCCC[C@@H]21
[1]
  Ratio IC50: 0.1
[2]
  Ratio IC50: 3.7
[3]
  CC50: 5.18 µM

## N#Cc1c2c(c(O)c3ncc(Cc4cccc(Cl)c4F)cc13)C(=O)N1CCC[C@@H]21
[1]
  Ratio IC50: 31
[2]
  Ratio IC50: 131
[3]
  CC50: 1.83 µM

## N#Cc1c2c(c(O)c3ncc(Cc4cccc(Cl)c4F)cc13)C(=O)N1CCCN1C2
[12]
  Ratio IC50: 188
[1]
  Ratio IC50: 1.3
[2]
  Ratio IC50: 8
